Results published in ChEMBL document CHEMBL3871278, “Isolation of Coralmycins A and B, Potent Anti-Gram Negative Compounds from the Myxobacteria Corallococcus coralloides M23” (J Nat Prod, 2016).
≈ marks a conversion by molar mass, not a printed value. Structures can show the parent of a compound that is named as a salt.

Tests used:
Staphylococcus aureus [1] = assay: Antibacterial activity against Staphylococcus aureus RN4220 after 24 hrs by broth microdilution method; format: functional; conditions: RN4220, 24 h
Outline: (§1)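 Broth microdilution with triplicate serial 2-fold dilutions; inoculum 10^5 cells/mL at 0.2 mL/well. Strains were grown to mid-log phase and diluted 1000-fold. Media: Mueller-Hinton broth for most strains, nutrient broth for A. baumannii, Todd-Hewitt for S. pneumoniae. DMSO was at most 0.05% final. After 24 h at 37 °C, MIC = lowest concentration completely inhibiting growth, read by A650.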

Escherichia coli [2] = assay: Antibacterial activity against Escherichia coli CCARM 1356 after 24 hrs by broth microdilution method; format: functional; conditions: CCARM 1356, 24 h; outline: as §1
Klebsiella pneumoniae = assay: Antibacterial activity against Klebsiella pneumoniae KCTC 22057 after 24 hrs by broth microdilution method; format: functional; conditions: KCTC 22057, 24 h; outline: as §1
Streptococcus pneumoniae = assay: Antibacterial activity against Streptococcus pneumoniae KCTC 5412 after 24 hrs by broth microdilution method; format: functional; conditions: KCTC 5412, 24 h; outline: as §1
Escherichia coli [3] = assay: Antibacterial activity against Escherichia coli KCTC 1682 after 24 hrs by broth microdilution method; format: functional; conditions: KCTC 1682, 24 h; outline: as §1
Staphylococcus aureus [4] = assay: Antibacterial activity against methicillin-resistant Staphylococcus aureus CCARM 3506 after 24 hrs by broth microdilution method; format: functional; conditions: CCARM 3506, 24 h
Outline: (§2)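 Strains grown to mid-log phase in Mueller-Hinton broth, diluted 1000-fold; 10^5 cells/mL in Mueller-Hinton broth exposed to serial 2-fold dilutions of compound from DMSO stocks (final DMSO ≤0.05%; 0.05% DMSO vehicle control; ciprofloxacin comparator). Incubated 24 h at 37 °C; growth read by absorbance at 650 nm. MIC = lowest concentration completely inhibiting growth, in triplicate.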

Enterococcus faecalis = assay: Antibacterial activity against Enterococcus faecalis KCTC 5191 after 24 hrs by broth microdilution method; format: functional; conditions: KCTC 5191, 24 h; outline: as §1
Acinetobacter baumannii = assay: Antibacterial activity against Acinetobacter baumannii KCTC 2508 after 24 hrs by broth microdilution method; format: functional; conditions: KCTC 2508, 24 h; outline: as §1
Staphylococcus aureus [5] = assay: Antibacterial activity against quinolone-resistant Staphylococcus aureus CCARM 3505 after 24 hrs by broth microdilution method; format: functional; conditions: CCARM 3505, 24 h; outline: as §2
Pseudomonas aeruginosa = assay: Antibacterial activity against Pseudomonas aeruginosa KCTC 2004 after 24 hrs by broth microdilution method; format: functional; conditions: KCTC 2004, 24 h; outline: as §1
Staphylococcus aureus [6] = assay: Antibacterial activity against quinolone-resistant Staphylococcus aureus CCARM 3519 after 24 hrs by broth microdilution method; format: functional; conditions: CCARM 3519, 24 h; outline: as §2
Staphylococcus aureus [7] = assay: Antibacterial activity against methicillin-resistant Staphylococcus aureus CCARM 3167 after 24 hrs by broth microdilution method; format: functional; conditions: CCARM 3167, 24 h; outline: as §2
[8] = Cytotoxicity against human MCF10A cells assessed as cell growth inhibition at 50 ug/ml after 48 hrs by SRB assay; format: toxicity, cell-based; conditions: mcf-10a
Outline: (§3)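 Single-concentration test at 50 μg/mL for 48 h. HepG2, MRC-9 or MCF10A cells (under passage 20) were grown in RPMI 1640 with 10% newborn calf serum and seeded at 1 × 10^4 cells/well one day before treatment. Growth inhibition was read by sulforhodamine B assay.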

[9] = Cytotoxicity against human HepG2 cells assessed as cell growth inhibition at 50 ug/ml after 48 hrs by SRB assay; format: toxicity, cell-based; conditions: hepg2, 48 h; outline: as §3
[10] = Cytotoxicity against human MRC9 cells assessed as cell growth inhibition at 50 ug/ml after 48 hrs by SRB assay; format: toxicity, cell-based; conditions: mrc9, 48 h; outline: as §3
[11] = Cytotoxicity against human MCF10A cells assessed as cell growth inhibition after 48 hrs by SRB assay; format: toxicity, cell-based, MCF-10A
Outline: (§4)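 HepG2, MRC-9 or MCF10A cells (under passage 20) were grown in RPMI 1640 with 10% newborn calf serum and seeded at 1 × 10^4 cells/well one day before treatment. Compounds were applied at various concentrations for 48 h. Viability was measured by sulforhodamine B staining, and GI50 was calculated from the dose-response.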

[12] = Cytotoxicity against human HepG2 cells assessed as cell growth inhibition after 48 hrs by SRB assay; format: toxicity, cell-based; outline: as §4
[13] = Cytotoxicity against human MRC9 cells assessed as cell growth inhibition after 48 hrs by SRB assay; format: toxicity, cell-based; outline: as §4

Compound | MIC (Staphylococcus aureus [1]) [µg/mL] | MIC (Escherichia coli [2]) [µg/mL] | MIC (Klebsiella pneumoniae) [µg/mL] | MIC (Streptococcus pneumoniae) [µg/mL] | MIC (Escherichia coli [3]) [µg/mL] | MIC (Staphylococcus aureus [4]) [µg/mL] | MIC (Enterococcus faecalis) [µg/mL] | MIC (Acinetobacter baumannii) [µg/mL] | MIC (Staphylococcus aureus [5]) [µg/mL] | MIC (Pseudomonas aeruginosa) [µg/mL] | MIC (Staphylococcus aureus [6]) [µg/mL] | MIC (Staphylococcus aureus [7]) [µg/mL] | Activity [8] | Activity [9] | Activity [10] | GI50 at 48 h [11] [µg/mL] | GI50 at 48 h [12] [µg/mL] | GI50 at 48 h [13] [µg/mL]
CO[C@@H](C(N)=O)[C@H](NC(=O)c1ccc(NC(=O)c2ccc([N+](=O)[O-])cc2)cc1)C(=O)Nc1ccc(C(=O)Nc2ccc(C(=O)Nc3ccc(C(=O)O)c(O)c3OC(C)C)c(O)c2OC(C)C)cc1 | 0.015 (≈ 0.016 µM) | 0.125 (≈ 0.134 µM) | 2 (≈ 2.14 µM) | 0.25 (≈ 0.267 µM) | 0.125 (≈ 0.134 µM) | 0.015 (≈ 0.016 µM) | 0.03 (≈ 0.0321 µM) | 0.125 (≈ 0.134 µM) | 0.125 (≈ 0.134 µM) | 4 (≈ 4.27 µM) | 0.25 (≈ 0.267 µM) | 0.015 (≈ 0.016 µM) |  |  |  |  |  | 
CO[C@@H](C(N)=O)[C@H](NC(=O)c1ccc(NC(=O)c2ccc([N+](=O)[O-])cc2)cc1)C(=O)Nc1ccc(C(=O)Nc2ccc(C(=O)Nc3ccc(C(=O)O)cc3OC(C)C)c(O)c2OC(C)C)cc1 | 0.063 (≈ 0.0685 µM) | 1 (≈ 1.09 µM) | 8 (≈ 8.7 µM) | 2 (≈ 2.17 µM) | 0.5 (≈ 0.544 µM) | 0.125 (≈ 0.136 µM) | 0.125 (≈ 0.136 µM) | 0.25 (≈ 0.272 µM) | 1 (≈ 1.09 µM) | 8 (≈ 8.7 µM) | 2 (≈ 2.17 µM) | 0.125 (≈ 0.136 µM) | Non-Toxic | Non-Toxic | Non-Toxic |  |  | 
CO[C@H](C(=O)O)[C@H](NC(=O)c1ccc(NC(=O)c2ccc([N+](=O)[O-])cc2)cc1)C(=O)Nc1ccc(C(=O)Nc2ccc(C(=O)Nc3ccc(C(=O)O)cc3OC(C)C)c(O)c2OC(C)C)cc1 | 2 (≈ 2.17 µM) | 16 (≈ 17.4 µM) | > 16 | > 16 | 4 (≈ 4.34 µM) | 1 (≈ 1.09 µM) | 4 (≈ 4.34 µM) | 4 (≈ 4.34 µM) |  | > 16 |  | 1 (≈ 1.09 µM) |  |  |  |  |  | 
O=C(O)c1cn(C2CC2)c2cc(N3CCNCC3)c(F)cc2c1=O [CIPROFLOXACIN] |  | 64 (≈ 193 µM) | 0.006 (≈ 0.0181 µM) |  |  |  | 0.5 (≈ 1.51 µM) | 0.125 (≈ 0.377 µM) | 128 (≈ 386 µM) | 0.06 (≈ 0.181 µM) | 128 (≈ 386 µM) | 2 (≈ 6.04 µM) |  |  |  |  |  | 
COc1cccc2c1C(=O)c1c(O)c3c(c(O)c1C2=O)C[C@@](O)(C(=O)CO)C[C@@H]3O[C@H]1C[C@H](N)[C@H](O)[C@H](C)O1 [DOXORUBICIN HYDROCHLORIDE] |  |  |  |  |  |  |  |  |  |  |  |  |  |  |  | 0.04 to 0.08 | 0.04 to 0.08 | 0.04 to 0.08
